This note sets out measurements from ChEMBL document CHEMBL1641445, “Synthesis, antiprotozoal, antimicrobial, β-hematin inhibition, cytotoxicity and methemoglobin (MetHb) formation activities of bis(8-aminoquinolines)” (Bioorg Med Chem, 2011).

One data set concerns Nakaseomyces glabratus. Description: Antifungal activity against Candida glabrata at 20 ug/ml. The data set is classed as functional, organism-based.
For the next data set, the system named is Leishmania donovani. Description: Antileishmanial activity against promastigotes of Leishmania donovani by alamar blue assay. It is filed as functional, organism-based. As to conditions: for IC50: read-out: IC50. (The colour change of resazurin is a common sign of viable cells or microbes.)
Data set [1] relates to Mycobacterium intracellulare. The experiment in a line: Antibacterial activity against Mycobacterium intracellular ATCC 23068 at 20 ug/ml by CLSI method. The data set is classed as functional, organism-based.
For another data set, the system named is Pichia kudriavzevii. The experiment in a line: Antifungal activity against Candida krusei at 20 ug/ml. It is filed as functional, organism-based.
The subject of data set [2] is Staphylococcus aureus. The experiment in a line: Antibacterial activity against methicillin-resistant Staphylococcus aureus ATCC 43300 by CLSI method. It is filed as functional, organism-based. The method in brief: (§1)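 Broth dilution method (NCCLS M7-A5). […] MIC is the lowest concentration allowing no detectable growth. MBC is the lowest concentration killing the organism. Highest test concentration was 20 µg/mL.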

In data set [3] the test system is Plasmodium falciparum. Description: Antimalarial activity against chloroquine-resistant Plasmodium falciparum W2 by LDH assay. The data set is classed as functional, organism-based. Particulars: Plasmodium falciparum, W2; read-out: IC50. The method in brief: (§2)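 Antiplasmodial activity was measured in vitro against P. falciparum blood-stage cultures. Read-out was parasite lactate dehydrogenase (LDH) activity, with IC50 values expressed in µg/mL. The same protocol was used for the D6 and W2 strains.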

Data set [4] deals with Candida albicans. The experiment in a line: Antifungal activity against Candida albicans ATCC 90028 at 20 ug/ml. It is filed as functional, organism-based.
For another data set, the system named is Vero. The experiment in a line: Cytotoxicity against african green monkey Vero cells up to 10 ug/ml by neutral red assay. It is filed as cell-based. Particulars: chlorocebus sabaeus. A digest of the protocol: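 Vero (monkey kidney) cells were exposed up to a highest concentration of 10 µg/mL. Viability was read by neutral red uptake.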
The test system of data set [5] is Mycobacterium intracellulare. Description: Antibacterial activity against Mycobacterium intracellular ATCC 23068 by CLSI method. It is filed as functional, organism-based.
The next data set has as its system Cryptococcus neoformans. Description: Antifungal activity against Cryptococcus neoformans ATCC 90113. The data set is classed as functional, organism-based.
Data set [6] deals with Plasmodium falciparum. The experiment in a line: Antimalarial activity against chloroquine-sensitive Plasmodium falciparum D6 by LDH assay. The data set is classed as functional, organism-based. The method in brief: as §2
Data set [7] in a line: Inhibition of beta-hematin formation. The data set is classed as functional.
The subject of a further data set is Aspergillus fumigatus. The experiment in a line: Antifungal activity against Aspergillus fumigatus ATCC 90906 at 20 ug/ml. The data set is classed as functional, organism-based.
In data set [8] the test system is Staphylococcus aureus. The experiment in a line: Antibacterial activity against methicillin-resistant Staphylococcus aureus ATCC 43300 at 20 ug/ml by CLSI method. It is filed as functional, organism-based. The method in brief: as §1
The nature of data set [9]: Hematotoxicity against RBC assessed as formation of methemoglobin at 20 ug/ml relative to control. It is filed as cell-based. Particulars: erythrocyte. A digest of the protocol:
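Metabolism-linked methemoglobin toxicity in vitro. Percent MetHb formation was determined at 20 µg/mL of compound relative to vehicle control.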

In data set [10] the test system is Candida albicans. Description: Antifungal activity against Candida albicans ATCC 90028. The data set is classed as functional, organism-based.
The test system of data set [11] is Plasmodium berghei. The experiment in a line: Antimalarial activity against Plasmodium berghei infected in mouse assessed as complete elimination of malaria parasites from animals at 100 mg/kg, po qd for 4 days measured up to 60 days. It is filed as functional, organism-based. Also noted: dose 100 mg/kg. A digest of the protocol: (§3)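 Rodent P. berghei (sensitive strain) blood-schizontocidal model, 6 mice per group. Compounds were given orally once daily for 4 days at 10, 25, 50 or 100 mg/kg/day. Cure meant complete parasite elimination with survival to day D+60.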

Data set [12] relates to Plasmodium berghei. Description: Antimalarial activity against Plasmodium berghei infected in mouse assessed as complete elimination of malaria parasites from animals at 50 mg/kg, po qd for 4 days measured up to 60 days. It is filed as functional, organism-based. Also noted: dose 50 mg/kg. A digest of the protocol:
as §3

Data set [13] has as its system Plasmodium berghei. Description: Antimalarial activity against Plasmodium berghei infected in mouse assessed as negative parasitemia level at 10 mg/kg, po qd for 4 days measured up to 7 days. It is filed as functional, organism-based. Also noted: dose 10 mg/kg. A digest of the protocol:
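Mice infected with P. berghei (sensitive strain), 6 per group, dosed orally at 10–100 mg/kg/day × 4. Suppression meant negative parasitemia in all treated animals up to D+7. Survivors were counted at D+60.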

Where [14] appears, read: Plasmodium falciparum, D6, read-out: IC50.

Activity calls are given as the source filed them.

With `COc1cc(NC(C)CCCNC(=O)C[C@H](N)C(=O)NCCCC(C)Nc2cc(OC)cc3cccnc23)c2ncccc2c1.Cl` (stereo not given in full), the outcome with Nakaseomyces glabratus, in the data set with Pichia kudriavzevii and in the data set on Aspergillus fumigatus was inactive. It took 30 µg/mL to reach the 90% level in the data set on Leishmania donovani (Leishmania donovani) (IC90). For the same compound, the MBC entry (in [1]; in the data set with Staphylococcus aureus [8]) was “inactive” throughout. The MIC entry (in data set [1]; in the data set with Candida albicans [4]) was “inactive” throughout. Moreover, the IC50 (usually the concentration at which inhibition is half-maximal) with Staphylococcus aureus [2] was 15 µg/mL; in the data set on Plasmodium falciparum [3] it was 3.8 µg/mL; in the data set on Candida albicans [4], “Not Active”; in [5] it was 20 µg/mL; in the data set on Cryptococcus neoformans it was 7.5 µg/mL; in the data set with Plasmodium falciparum [6] (setting [14]), 4.76 µg/mL. The compound also displayed an IC50 in [7] of 185 µM. For the same compound, the MIC – broadly, the lowest concentration that inhibits growth of the organism – against Staphylococcus aureus [2] worked out at 20 µg/mL; against Cryptococcus neoformans, 10 µg/mL. The MFC (as a rule, the smallest concentration meeting the test's criterion for killing the fungus) in the data set with Candida albicans [4] is “inactive”. In the data set on Vero, the Activity entry is on record as “Non-toxic”. Further, the MFC against Cryptococcus neoformans is 10 µg/mL. Besides, the Methemoglobin formation in data set [9] is listed as 5.4%.
For `COc1cc(NC(C)CCCNC(=O)N[C@@H](CCCN)C(=O)NCCCC(C)Nc2cc(OC)cc3ccc(C(C)(C)C)nc23)c2nc(C(C)(C)C)ccc2c1.Cl` (stereo not given in full), the outcome in the data set with Nakaseomyces glabratus, in the data set with Pichia kudriavzevii and with Aspergillus fumigatus was inactive. In the data set with Leishmania donovani (Leishmania donovani), the IC90 (commonly the concentration at which the effect reaches the 90% level) stood at 33 µg/mL. Also, the IC50 in the data set on Leishmania donovani (Leishmania donovani) came out at 18 µg/mL; with Staphylococcus aureus [2] it was 6.5 µg/mL; in the data set on Candida albicans [10] it was 15 µg/mL; in data set [5], 15 µg/mL; in the data set with Cryptococcus neoformans it was 15 µg/mL; in the data set with Plasmodium falciparum [6] (setting [14]), 4 µg/mL. In data set [7], this compound displayed an IC50 of 152 µM. Besides, in data set [1], the MBC (in general, the lowest tested concentration that kills the bacteria rather than only halting them) was “inactive”. The minimal bactericidal concentration (MBC) in the data set on Staphylococcus aureus [2] stood at 20 µg/mL. Besides, the MIC against Staphylococcus aureus [2] and in the data set with Cryptococcus neoformans was 20 µg/mL throughout. In the data set on Candida albicans [4], the MFC entry is “inactive”. In addition, the MIC result in the data set with Candida albicans [4] is “inactive”. Also, in the data set on Vero, the Activity result is given as “Non-toxic”. The Methemoglobin formation in data set [9] is on record as 0.2%.
Turning to `CCCCCOc1c(OC)cc(NC(C)CCCNC(=S)NCCCC(C)Nc2cc(OC)c(OCCCCC)c3c(CC)ccnc23)c2nccc(CC)c12.Cl.Cl` (stereo not given), the result in the data set on Nakaseomyces glabratus, with Pichia kudriavzevii and in the data set on Aspergillus fumigatus was inactive. For the same compound, the IC90 result with Leishmania donovani was “inactive”. Besides, the IC50 in the data set with Leishmania donovani (Leishmania donovani) worked out at 40 µg/mL; in the data set on Staphylococcus aureus [2], 3.5 µg/mL; in the data set with Plasmodium falciparum [3] it was 4.76 µg/mL; in the data set with Candida albicans [10] it was 10 µg/mL; in data set [5] it was 15 µg/mL; with Cryptococcus neoformans, 10 µg/mL. In addition, the IC50 result was “Not Active” with Plasmodium falciparum [6] and greater than 1000 µM in data set [7]. The MBC entry in data set [1] is “inactive”. In the data set on Staphylococcus aureus [2], the MBC stood at 10 µg/mL. The minimum inhibitory concentration (MIC) was determined as 5 µg/mL in the data set on Staphylococcus aureus [2], 20 µg/mL against Candida albicans [10], 20 µg/mL in data set [5] and 20 µg/mL against Cryptococcus neoformans. The MFC entry with Candida albicans [4] is “inactive”. In addition, in the data set on Vero, the Activity result is on record as “Non-toxic”. In the data set with Cryptococcus neoformans, this compound returned an MFC of 20 µg/mL. Also, the Methemoglobin formation in data set [9] was 1.7%.
On to `COc1cc(NC(C)CCCNC(=O)NC(CCCNC(=N)N)C(=O)NCCCC(C)Nc2cc(OC)cc3cccnc23)c2ncccc2c1` (single isomer, unassigned; 36), for which the result in the data set with Nakaseomyces glabratus, in the data set on Pichia kudriavzevii, in the data set with Aspergillus fumigatus and with Plasmodium berghei [12] was inactive. Also, the MFC entry in the data set on Candida albicans [4] was “inactive”. In the data set with Candida albicans [4], the MIC result is “inactive”. For the same compound, the result with Plasmodium berghei [11] was Active.
With `COc1cc(NC(C)CCCN)c2ncccc2c1` (stereo not given) [PRIMAQUINE], the outcome in the data set with Plasmodium berghei [13] and in the data set with Plasmodium berghei [11] was inactive. Moreover, in the data set with Leishmania donovani, the IC90 result is “inactive”. Also, in the data set on Vero, the Activity result is given as “Non-toxic”. Moreover, the IC50 in data set [7] is greater than 1000 µM. The Methemoglobin formation in [9] stood at 10%.
